Experimental findings from ChEMBL document CHEMBL1157664, “Aminopyridinecarboxamide-based inhibitors: Structure-activity relationship” (Bioorg Med Chem, 2010) are described below.

Assay [1] deals with T1, Inhibitor of nuclear factor kappa-B kinase subunit beta (Homo sapiens, UniProt O14920).
T1 sequence (O14920 whole entry): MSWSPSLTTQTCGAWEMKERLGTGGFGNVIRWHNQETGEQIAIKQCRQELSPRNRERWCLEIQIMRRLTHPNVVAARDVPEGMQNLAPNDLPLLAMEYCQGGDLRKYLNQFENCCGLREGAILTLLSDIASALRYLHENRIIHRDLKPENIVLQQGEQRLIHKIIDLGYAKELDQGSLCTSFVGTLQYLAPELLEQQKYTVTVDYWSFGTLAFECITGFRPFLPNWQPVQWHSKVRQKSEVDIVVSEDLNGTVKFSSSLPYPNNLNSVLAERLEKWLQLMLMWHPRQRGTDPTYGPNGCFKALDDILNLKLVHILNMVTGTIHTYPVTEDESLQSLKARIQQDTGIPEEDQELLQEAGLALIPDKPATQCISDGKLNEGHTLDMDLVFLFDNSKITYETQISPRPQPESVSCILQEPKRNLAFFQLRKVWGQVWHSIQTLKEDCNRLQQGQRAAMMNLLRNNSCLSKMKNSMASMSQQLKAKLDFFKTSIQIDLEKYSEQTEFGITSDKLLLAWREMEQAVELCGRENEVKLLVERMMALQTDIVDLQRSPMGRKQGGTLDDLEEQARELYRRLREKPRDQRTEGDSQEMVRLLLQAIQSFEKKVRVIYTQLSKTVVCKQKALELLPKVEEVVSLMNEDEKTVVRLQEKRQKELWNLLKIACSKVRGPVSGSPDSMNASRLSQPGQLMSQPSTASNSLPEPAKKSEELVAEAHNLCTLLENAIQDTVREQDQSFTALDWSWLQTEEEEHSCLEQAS
As to the kind of experiment: Inhibition of human recombinant IKK2-mediated transfer of [gamma33P]ATP to biotinylated IkappaBalpha after 30 mins by scintillation counting. The procedure, abridged: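 Recombinant human IKK-2 enzyme (46 nM/rxn, 200 ng/rxn). Substrate 5 µM biotinylated IκBα peptide (residues spanning Ser32/Ser36) with 1 µM ATP plus 0.1 µCi [γ-33P]ATP. Buffer 25 mM Hepes pH 7.6 with 1 mM DTT, 2 mM MgCl2, 2 mM MnCl2, 10 mM NaF. Incubated 30 min at 25 °C, stopped with AG1X8 resin in formate buffer pH 3. Supernatant ³³P read by scintillation counting.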

The nature of assay [2]: Antiinflammatory activity in human synovial fibroblasts assessed as inhibition of IL-1-beta-stimulated IL8 production treated 1 hr before IL1-beta challenge measured after 18 hrs by ELISA. Format: functional. The procedure, abridged: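 Rheumatoid arthritis patient synovial fibroblasts seeded at 1.5 × 10^4 cells/well in DMEM + 15% FBS and left to attach overnight. Medium then changed to DMEM + 1% FBS. Cells pretreated 1 h with increasing compound concentrations (0.2% Me2SO final), then stimulated 18 h with 1 ng/mL IL-1β. Secreted IL-8 measured by ELISA against standard curves (4-parameter logistic). Cytotoxicity checked by Alamar Blue.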

In general, IC50 refers to the concentration that inhibits the measured activity by half. Consider `C[C@@H]1CN(c2cc(C(=O)Nc3ccc4c(c3)-c3c(c(C(N)=O)nn3-c3ccc(F)cc3)CC4)c(Cl)cn2)C[C@H](C)N1`, for which the IC50 in assay [1] came to 0.046 µM; in assay [2], 8.6 µM. In the same order, the values of `C[C@H]1CN(c2cc(C(=O)Nc3ccc4c(c3)-c3c(c(C(N)=O)nn3-c3ccc(F)cc3)CC4)c(Cl)cn2)CCN1` are 0.051 µM and 1.32 µM. Turning to `NC(=O)c1nn(-c2ccc3c(c2)OCO3)c2c1CCc1ccc(NC(=O)c3cc(N4CCOCC4)ncc3Cl)cc1-2`, the IC50 in assay [1] was determined as 0.09 µM; in assay [2], 0.849 µM. Regarding `CN1CCN(c2ncccc2C(=O)Nc2ccc3c(c2)-c2c(c(C(N)=O)nn2-c2ccc(F)cc2)CC3)CC1`, in assay [1], the half-maximal inhibitory concentration (IC50) was determined as 16.2 µM. For the compound `NC(=O)c1nn(-c2ccc3c(c2)OCO3)c2c1CCc1ccc(NC(=O)c3nc(N4CCOCC4)ccc3Cl)cc1-2`, the figures for the IC50 in assay [1] and in assay [2] were 0.612 µM and above 100 µM, respectively. As to `NC(=O)c1nn(-c2ccc3c(c2)OCO3)c2c1CCc1ccc(NC(=O)c3cccnc3Cl)cc1-2`, the concentration for half-maximal inhibition (IC50) in assay [1] was found to be 0.034 µM; in assay [2] it was 5 µM.

With `COCCN1CCN(c2cc(C(=O)Nc3ccc4c(c3)-c3c(c(C(N)=O)nn3-c3ccc(F)cc3)CC4)c(Cl)cn2)CC1`, the IC50 was found to be 0.059 µM in assay [1] and 1.02 µM in assay [2].

As for `CN(C)CCN(C)c1cc(C(=O)Nc2ccc3c(c2)-c2c(c(C(N)=O)nn2-c2ccc(F)cc2)CC3)c(Cl)cn1`, the concentration for half-maximal inhibition (IC50) in assay [1] turned out to be 0.019 µM; in assay [2], 4.18 µM. For `CNc1ccc(Cl)c(C(=O)Nc2ccc3c(c2)-c2c(c(C(N)=O)nn2-c2ccc4c(c2)OCO4)CC3)n1` the same measures were 0.477 µM and 5.74 µM. `NC(=O)c1nn(-c2ccc(F)cc2)c2c1CCc1ccc(NC(=O)c3nc(N4CCOCC4)ccc3Cl)cc1-2`: the figures for the IC50 in assay [1] and in assay [2] were 1.25 µM and 3.04 µM, respectively. In the same order, the values of `NC(=O)c1nn(-c2ccc(F)cc2)c2c1CCc1ccc(NC(=O)c3cc(N4CCNCC4)ncc3Cl)cc1-2` are 0.01 µM and 2.47 µM.

For the compound `CN1CCN(c2cc(C(=O)Nc3ccc4c(c3)-c3c(c(C(N)=O)nn3-c3ccc5c(c3)OCO5)CC4)c(Cl)cn2)CC1`, the results for the concentration for half-maximal inhibition (IC50) in assay [1] and in assay [2] were 0.033 µM and 0.63 µM, respectively. As for `NC(=O)c1nn(-c2ccc(F)cc2)c2c1CCc1ccc(NC(=O)c3cccnc3N)cc1-2`, the half-maximal inhibitory concentration (IC50) in assay [1] is 2.32 µM. Consider `NC(=O)c1nn(-c2ccc3c(c2)OCO3)c2c1CCc1ccc(NC(=O)c3cccnc3N)cc1-2`, for which the half-maximal inhibitory concentration (IC50) in assay [1] is 1.34 µM. For `CNc1ncccc1C(=O)Nc1ccc2c(c1)-c1c(c(C(N)=O)nn1-c1ccc(F)cc1)CC2`, the IC50 in assay [1] was found to be 3.21 µM. On the same count and under the same terms, under `NC(=O)c1nn(-c2ccc(F)cc2)c2c1CCc1ccc(NC(=O)c3cccnc3N3CCOCC3)cc1-2` stands 14.2 µM.

As for `NC(=O)c1nn(-c2ccc(F)cc2)c2c1CCc1ccc(NC(=O)c3ccnc(N4CCOCC4)c3)cc1-2`, the results for the IC50 in assay [1] and in assay [2] were 0.589 µM and above 5 µM, respectively.

For `CN1CCCN(c2cc(C(=O)Nc3ccc4c(c3)-c3c(c(C(N)=O)nn3-c3ccc(F)cc3)CC4)c(Cl)cn2)CC1`, the IC50 in assay [1] is 0.029 µM; in assay [2], 2.36 µM.

Consider `NC(=O)c1nn(-c2ccc3c(c2)OCO3)c2c1CCc1ccc(NC(=O)c3cc(N4CCNCC4)ncc3Cl)cc1-2`, for which the results for the half-inhibitory concentration (IC50) in assay [1] and in assay [2] were 0.04 µM and 1.86 µM, respectively. `NC(=O)c1nn(-c2ccc(F)cc2)c2c1CCc1ccc(NC(=O)c3cccnc3Cl)cc1-2`: the IC50 was 0.047 µM in assay [1] and 12 µM in assay [2]. With `CN1CCN(c2ncccc2C(=O)Nc2ccc3c(c2)-c2c(c(C(N)=O)nn2-c2ccc4c(c2)OCO4)CC3)CC1`, the concentration for half-maximal inhibition (IC50) in assay [1] stood at 17.3 µM. Regarding `CN1CCN(c2ccc(Cl)c(C(=O)Nc3ccc4c(c3)-c3c(c(C(N)=O)nn3-c3ccc5c(c3)OCO5)CC4)n2)CC1`, the IC50 in assay [1] came out at 0.297 µM; in assay [2], 4.42 µM. For `CN(C)CCNc1cc(C(=O)Nc2ccc3c(c2)-c2c(c(C(N)=O)nn2-c2ccc(F)cc2)CC3)c(Cl)cn1` the same measures were 0.07 µM and 4.72 µM. For `C[C@@H]1CN(c2cc(C(=O)Nc3ccc4c(c3)-c3c(c(C(N)=O)nn3-c3ccc(F)cc3)CC4)c(Cl)cn2)CCN1` the same measures were 0.054 µM and 3.98 µM. Turning to `C[C@@H]1CN(c2cc(C(=O)Nc3ccc4c(c3)-c3c(c(C(N)=O)nn3-c3ccc(F)cc3)CC4)c(Cl)cn2)CCN1C`, the IC50 turned out to be 0.048 µM in assay [1] and 2.18 µM in assay [2].

As for `CN1CCN(c2ccc(Cl)c(C(=O)Nc3ccc4c(c3)-c3c(c(C(N)=O)nn3-c3ccc(F)cc3)CC4)n2)CC1`, the IC50 in assay [1] turned out to be 0.348 µM; in assay [2], 4.83 µM. Consider `CC(C)N1CCN(c2cc(C(=O)Nc3ccc4c(c3)-c3c(c(C(N)=O)nn3-c3ccc(F)cc3)CC4)c(Cl)cn2)CC1`, for which the IC50 came to 0.107 µM in assay [1] and 1.49 µM in assay [2].

`NC(=O)c1nn(-c2ccc(F)cc2)c2c1CCc1ccc(NC(=O)c3cc(N4CCCNCC4)ncc3Cl)cc1-2`: the IC50 worked out at 0.027 µM in assay [1] and 1.94 µM in assay [2]. Turning to `NC(=O)c1nn(-c2ccc3c(c2)OCO3)c2c1CCc1ccc(NC(=O)c3cccnc3N3CCOCC3)cc1-2`, the IC50 in assay [1] was 5.91 µM. For `CNc1ncccc1C(=O)Nc1ccc2c(c1)-c1c(c(C(N)=O)nn1-c1ccc3c(c1)OCO3)CC2`, the IC50 in assay [1] worked out at 0.21 µM; in assay [2], 3.37 µM. In the same order, the values of `C[C@H]1CN(c2cc(C(=O)Nc3ccc4c(c3)-c3c(c(C(N)=O)nn3-c3ccc(F)cc3)CC4)c(Cl)cn2)CCN1C` are 0.045 µM and 1.31 µM.

With `C[C@@H]1CN(c2cc(C(=O)Nc3ccc4c(c3)-c3c(c(C(N)=O)nn3-c3ccc(F)cc3)CC4)c(Cl)cn2)C[C@H](C)N1C`, the values for the half-inhibitory concentration (IC50) in assay [1] and in assay [2] were 0.098 µM and 5.5 µM, respectively. As for `NC(=O)c1nn(-c2ccc(F)cc2)c2c1CCc1ccc(NC(=O)c3cc(N4CCOCC4)ncc3Cl)cc1-2`, the results for the half-maximal inhibitory concentration (IC50) in assay [1] and in assay [2] were 0.146 µM and 2.14 µM, respectively. Turning to `CN1CCN(c2cc(C(=O)Nc3ccc4c(c3)-c3c(c(C(N)=O)nn3-c3ccc(F)cc3)CC4)ccn2)CC1`, the 50% inhibitory concentration (IC50) is 0.125 µM in assay [1] and above 5 µM in assay [2].
